# Source: PubChem BioAssay (Broad Institute)
# This is a sample that favours compounds with a hit; in the whole collection about 3.1% have one here.
# PAX8 inh HTS – PAX8 transcriptional activity inhibition | RMG-I TPO-luciferase reporter, SteadyGlo, 24 h | inhibition, % at 12.6 µM | actives 1.2% (n = 360,000) | AID 652154;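 active = mean replicate inhibition at least 60% with every replicate also reaching 60%; inconclusive = only one of the two criteria is met; inactive = mean below 60% and not all replicates reaching 60%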;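 also: luciferase light reporting Pax8 driven TPO promoter activity; plate controls were median of neutral control wells for no effect and mitoxantrone controls for full effect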
# PGC1a acetyl inh – modulators of PGC1a acetylation; actives 0.17% (n = 350,000); inhibition, % at 15.6 µM; U2OS PGC1a acetylation, AlphaScreen anti-acetyl-lysine; with virally co-expressed GCN5 acetyltransferase;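 active = every replicate shows inhibition of at least 40%; inconclusive = mean inhibition at least 40% but some replicate below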;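 also: 0% = neutral control wells and 100% = positive control wells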
# FGF22 binding – binders of recombinant human FGF22 by thermal shift | Q9HCT0 | actives 1.5% (n = 340,000) | SYPRO orange fluorescence; percent of sucrose octasulfate shift, DMSO zero | AID 651658 | activity (Tm shift, normalised), % at 9.99 µM;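 active = mean Tm shift, scaled 0 neutral to 100 positive control, at about 1.3% or above, every replicate too, limit read from the data; inconclusive = no clear call, values can overlap the other calls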
# Target sequence (Q9HCT0 whole entry, looked up): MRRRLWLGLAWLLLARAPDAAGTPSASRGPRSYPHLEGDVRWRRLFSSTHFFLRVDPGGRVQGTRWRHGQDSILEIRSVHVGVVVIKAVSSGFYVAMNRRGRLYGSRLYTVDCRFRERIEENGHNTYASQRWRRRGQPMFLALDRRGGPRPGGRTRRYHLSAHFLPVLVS
# FN deposit inh – fibronectin deposition inhibition. AH1F fibroblasts, Alexa488-fibronectin deposition fluorescence, overnight. inhibition, % at 12.6 µM. actives 0.086% (n = 350,000). AID 743247;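 active = mean inhibition across replicates of 30% or more, regardless of how many single replicates reach that level; inconclusive = mean under 30% yet at least half of replicates reach 30%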;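 also: positive control wells lacked labelled fibronectin entirely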
#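 Material: AH1F fibroblast monolayer depositing Alexa488-labelled fibronectin into matrix / Amount: 10000 AH1F cells per well / Signal: fluorescence 485/525 nm / Medium: DMEM, 2% serum / Compound: single dose, pinned / Incubation: 1 h cell adhesion before compound, then overnight fibronectin incubation / Reagent: Alexa488-FN, 24 nM final / Read-out: inhibition of fibronectin deposition signal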
# HIV Env fusion – HIV envelope-mediated fusion inhibition; HeLa-JRFL Env/CEM21 cell fusion, luciferase; inhibition, % at 12.3 µM; actives 1.1% (n = 360,000); AID 651610;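 active = mean replicate inhibition score of at least 50 and every replicate individually at or above 50; inconclusive = only one of the two criteria met; inactive = mean below 50 and not all replicates reaching 50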;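 also: 0% = plate neutral controls and 100% = maraviroc near 300 nM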
# EWS-Fli inh – EWS/Fli transcriptional activity inhibition; actives 0.67% (n = 350,000); AID 651661; inhibition, % at 12.6 µM; A673 NR0B1-luciferase reporter, viability-normalised;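 active = mean inhibition of at least 50% after viability correction, with every replicate also passing that limit; inconclusive = mean reaches 50% but only one of two replicates passes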;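 also: firefly luciferase signal divided by Alamar Blue viability fluorescence both relative to DMSO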
# * = called active by the depositor; ? = inconclusive; · = not tested or not shown; ! = repeats disagree; [ ] = another dose, or the depositor's remark.
SMILES,PAX8 inh HTS,PGC1a acetyl inh,FGF22 binding,FN deposit inh,HIV Env fusion,EWS-Fli inh
NNC(=O)c1nn(-c2ccc(Cl)cc2)cc1O,72*,-3,0,1,-27,-9
N#C[C@H]1[C@H](c2ccc(C#CC3CCCCC3)cc2)[C@@H](CO)N1S(=O)(=O)c1ccccc1,68*,15,0,-8,7[16.7 µM],9
CCC(C)Nc1nc(N)c([N+](=O)[O-])c(N2CCCCCC2)n1 (centres undefined),77*,-10,0,5,20,14
O=C(NCC[C@H]1CC[C@H](NS(=O)(=O)c2ccc(Cl)cc2)[C@H](CO)O1)c1ccccc1F,-14,-2,0,·,-2[16.7 µM],8
Cc1ccc(NC(=O)Nc2ccc(F)cc2)cc1Cl,-150,9,43*,19,2,-113
COc1ccc(NC(=O)Nc2ccc3c(c2)CC(=O)N([C@H](C)CO)C[C@H](C)[C@@H](CN(C)Cc2ccc(C(=O)O)cc2)O3)cc1,-45,2,0,·,·,42
CCCC#Cc1ccc([C@@H]2[C@@H](C#N)N(S(=O)(=O)c3cccc(F)c3)[C@H]2CO)cc1,81*,8,0,-9,-15[16.7 µM],-4
O=C(O)CCS(=O)(=O)c1nc(-c2cccs2)cc(C(F)(F)F)n1,·,14,0,·,·,-8
Cc1ccc(-c2ccc3c(c2)O[C@@H](CN(C)Cc2ccccn2)[C@H](C)CN([C@H](C)CO)S3(=O)=O)cc1,·,11,-1,·,16[16.7 µM],65*
Brc1ccc(-c2c[n+]3c(n2-c2ccccc2)SCC3)cc1,2,-2,0,-2,-4,2
CCCCCCCCN1C(=O)[C@@H](CC(=O)N2CCSCC2)C[C@@]2(C(=O)OC)C1=C[C@H](C1CCCC1)O[C@@H]2C,-20,·,0,2,13,9
Cc1cc(C)n(/C(=C\N(C)C)C(=O)c2cccc([N+](=O)[O-])c2)n1,9,·,0,-4,-10,5
CCCN(CCC)Cc1c(C(=O)N/N=C/C(C)=C\c2ccco2)nnn1-c1nonc1N,93*,·,0,-14,14,13
O=[N+]([O-])c1ccc(Sc2cccc[n+]2[O-])c2nonc12,102*,·,0,51*,-130,56*
CN1C(=O)c2cc(NC(=O)NC3CCCC3)ccc2OC[C@@H]2O[C@H](CC(=O)NC3CCC3)CC[C@@H]21,-15,-5,·,0,71*[16.7 µM],1
Nc1ccccc1-c1ccccc1N,-7,·,44*,-2,0,-5
COc1ccc(NC(=O)Nc2ccc3c(c2)C(=O)N([C@H](C)CO)C[C@H](C)[C@@H](CN(C)Cc2ccc(Cl)c(Cl)c2)OCCCC[C@@H](C)O3)cc1,74*!,-5,1,5,6,1
COc1ccc([C@@H]2[C@@H]3C(=O)N(C(C)(C)C)C(=O)[C@@H]3[C@]3(Cc4ccccc4)C(=O)N(c4cccc(F)c4)C(=O)N23)cc1,-3,5,0,1,45,-14
Cc1cc(/C=C(\C#N)C(=O)Nc2ccc(F)cc2)c(C)n1-c1ccc(N2CCOCC2)c([N+](=O)[O-])c1,·,-3,·,-3,85*,·
COc1ccccc1C(=O)Nc1ccc2c(c1)OC[C@@H](C)N(C)C[C@@H](C)[C@@H](OC)CN(C)C2=O,-1,-12,0,3,6[16.7 µM],-8
CC(C)CC(=O)N1CCN(S(=O)(=O)c2ccc(Cl)cc2)CC1,-10,1,43*,3,7,5
C[C@H]1CN([C@@H](C)CO)C(=O)Cc2cc(NC(=O)CCCN(C)C)ccc2O[C@@H]1CN(C)S(=O)(=O)c1ccccc1,-7,1,0,-5,·,-6
O=C(Cc1ccncc1)NCC[C@@H]1CC[C@@H](NC(=O)Nc2cccc(F)c2)[C@@H](CO)O1,12,10,0,9,0[16.7 µM],-14
Cc1cc(C(=O)CN2C(=O)C(=O)N(Cc3ccco3)C2=O)c(C)n1CCc1ccccc1,32,1,0,10,11,54*
C[C@@H]1CN([C@@H](C)CO)C(=O)c2cc(NC(=O)C3CCCCC3)ccc2O[C@@H](C)CCCCO[C@@H]1CN(C)S(=O)(=O)c1ccc(Cl)cc1,8,5,·,1,-3[16.7 µM],-9
SMILES,PAX8 inh HTS,PGC1a acetyl inh,FGF22 binding,FN deposit inh,HIV Env fusion,EWS-Fli inh
C[C@@H]1CCCCO[C@H](CN(C)Cc2ccc(Cl)c(Cl)c2)[C@@H](C)CN([C@@H](C)CO)C(=O)c2cc(NC(=O)Nc3ccc(C(F)(F)F)cc3)ccc2O1,95*,-12,0,·,24[16.7 µM],0
CCCN1C[C@@H](C)[C@H](OC)CN(C)C(=O)c2cc(NC(=O)c3ccccc3F)ccc2OC[C@H]1C,1,15,0,4,-11[16.7 µM],-14
CCCCCN1C=CC(=C2C(=O)c3ccccc3C2=O)C=C1,99*,11,1,-6,72*,91*
CCCCn1c2ccccc2c2nnc(SCC(=O)NC3=NN=C(c4ccccc4)CS3)nc21,77*,·,0,-13,15,18
NS(=O)(=O)c1ccc(CCNC(=O)CN2CCN(c3ccccc3O)CC2)cc1,-21,-9,44*,-11,-7,-9
COc1ccc(C(=O)OCC(=O)N2C(C)CCCC2C)cc1[N+](=O)[O-] (centres undefined),-6,·,43*,8,-2,-6
CCCOP(=O)(OCCC)c1nc(-c2ccccc2)oc1NCc1ccccc1,19,2,43*,-9,40,13
CC(Oc1ccccc1Cl)C(=O)Nc1ccc(S(=O)(=O)N2CCCC2)cc1 (centres undefined),14,·,0,-3,-34,8
CN(C)CC#Cc1ccc([C@H]2[C@@H](CO)N3CCCCN(C(=O)Nc4ccc(F)cc4)C[C@@H]23)cc1,-36,1,0,·,·,-4
Cc1ccc(S(=O)(=O)N[C@H]2CC[C@H](CCn3cc(-c4cccc(F)c4)nn3)O[C@@H]2CO)cc1,34,-2,0,8,22[16.7 µM],28
O=C(CCl)N(c1ccccc1)C1CCCCC1,103*,10,0,-9,11,35
CCC(C)(C)c1ccc(OCCCC[n+]2cccc(C)c2C)c(C(C)(C)CC)c1,98*,-2,0,-2,99*,?
N#C[C@@H]1[C@@H](c2ccc(-c3cccc(F)c3)cc2)[C@@H](CO)N1S(=O)(=O)c1cccc(F)c1,19,-8,0,-14,3[16.7 µM],-10
O=C1CCC(=O)N[C@@H](c2ccc(F)cc2)C/C=C\C[C@H](c2ccc(F)cc2)N1,·,·,·,0,·,·
Cc1noc(C)c1S(=O)(=O)Nc1ccc2c(c1)C(=O)N([C@@H](C)CO)C[C@@H](C)[C@@H](CN(C)S(=O)(=O)c1ccc(F)cc1)OCCCC[C@H](C)O2,18,5,0,·,-17[16.7 µM],5
CCC(=O)N1CC2(C1)[C@H](c1ccc(-c3ccccc3)cc1)[C@H](CO)N2S(C)(=O)=O,·,5,0,·,·,2
Nc1c(S(=O)(=O)c2cccs2)c2nc3ccccc3nc2n1CCc1ccccc1,·,·,·,-2,81*,·
C[C@@H]1CN([C@H](C)CO)C(=O)CCCn2nncc2CO[C@@H]1CN(C)C(=O)Nc1ccc(F)cc1,-3,8,0,-22,·,-5
Cc1ccccc1OCC1CNC(=O)O1 (centres undefined),15,5,43*,-15,5,4
Cc1cccc(C(=O)N(c2ccccn2)C(C)c2ccco2)c1 (centres undefined),-24,-3,1,1,-2,13
CCC1=Nc2cc(C(=O)NCc3ccco3)ccc2Sc2ccc(Cl)cc21,41,·,·,-2,?,·
